Measured values as given in ChEMBL document CHEMBL4627393, “Discovery of Potent, Selective, and State-Dependent NaV1.7 Inhibitors with Robust Oral Efficacy in Pain Models: Structure-Activity Relationship and Optimization of Chroman and Indane Aryl Sulfonamides” (J Med Chem, 2020).
One block for each compound: values may come before it.

Columns and labels:
[1] = Lipophilicity, log D of the compound; format: physicochemical; conditions: octanol/water
[2] = AUClast in BALB/c mouse at 1 mg/kg, iv measured upto 24 hrs by LC/MS-MS analysis; format: ADME, organism-based; set-up: time < 24 hr, dose 1 mg/kg, route intravenous; conditions: in vivo
[3] = Metabolic stability in mouse liver microsomes assessed as metabolic rate at 1 uM preincubated for 5 mins followed by NADPH addition and measured up to 30 mins by LC/MS-MS analysis; format: ADME, Microsome; conditions: 0.5 h
[4] = AUClast in BALB/c mouse at 10 mg/kg, po measured upto 24 hrs by LC/MS-MS analysis; format: ADME, organism-based; set-up: dose 10 mg/kg, time < 24 hr, route oral; conditions: in vivo
[5] = Metabolic stability in rat liver microsomes assessed as metabolic rate at 1 uM preincubated for 5 mins followed by NADPH addition and measured up to 30 mins by LC/MS-MS analysis; format: ADME, Microsome; conditions: 0.5 h
[6] = Half life in BALB/c mouse at 1 mg/kg, iv measured upto 24 hrs by LC/MS-MS analysis; format: ADME, organism-based; conditions: in vivo
[7] = Cmax in BALB/c mouse at 1 mg/kg, iv measured upto 24 hrs by LC/MS-MS analysis; format: ADME, organism-based; set-up: dose 1 mg/kg, route intravenous; conditions: in vivo
[8] = Cmax in BALB/c mouse at 10 mg/kg, po measured upto 24 hrs by LC/MS-MS analysis; format: ADME, organism-based; set-up: dose 10 mg/kg, route oral; conditions: in vivo
[9] = Volume of distribution at steady state in BALB/c mouse at 1 mg/kg, iv measured upto 24 hrs by LC/MS-MS analysis; format: ADME, organism-based; conditions: in vivo, read-out: Vdss
Method in brief: (§1)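 Pharmacokinetics were run with an IV dose of 1 mg/kg and a PO dose of 10 mg/kg. Parameters reported were AUClast, Cmax, CL, T1/2, Vss and %F.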

[10] = Metabolic stability in human liver microsomes assessed as metabolic rate at 1 uM preincubated for 5 mins followed by NADPH addition and measured up to 30 mins by LC/MS-MS analysis; format: ADME, Microsome; conditions: 0.5 h
[11] = Clearance in BALB/c mouse at 1 mg/kg, iv measured upto 24 hrs by LC/MS-MS analysis; format: ADME, organism-based; conditions: in vivo
[12] = Oral bioavailability in BALB/c mouse at 10 mg/kg measured upto 24 hrs by LC/MS-MS analysis; format: ADME, organism-based; conditions: in vivo; method in brief: as §1
[13] = Metabolic stability in monkey liver microsomes assessed as metabolic rate at 1 uM preincubated for 5 mins followed by NADPH addition and measured up to 30 mins by LC/MS-MS analysis; format: ADME, Macaca mulatta, Microsome; conditions: rhesus monkey, 0.5 h
[14] = AUClast in Sprague-Dawley rat at 1 mg/kg, iv measured upto 24 hrs by LC/MS-MS analysis; format: ADME, organism-based; set-up: dose 1 mg/kg, time < 24 hr, route intravenous; conditions: in vivo
[15] = Cmax in Beagle dog at 1 mg/kg, iv administered as infusion for 15 mins by LC/MS-MS analysis; format: ADME, organism-based, Canis lupus familiaris; set-up: dose 1 mg/kg, route intravenous; conditions: in vivo
[16] = AUClast in Sprague-Dawley rat at 10 mg/kg, po measured upto 24 hrs by LC/MS-MS analysis; format: ADME, organism-based; set-up: time < 24 hr, dose 10 mg/kg, route oral; conditions: in vivo
[17] = Cmax in Sprague-Dawley rat at 1 mg/kg, iv measured upto 24 hrs by LC/MS-MS analysis; format: ADME, organism-based; set-up: dose 1 mg/kg, route intravenous; conditions: in vivo
[18] = Clearance in Beagle dog at 1 mg/kg, iv administered as infusion for 15 mins by LC/MS-MS analysis; format: ADME, organism-based, Canis lupus familiaris; conditions: in vivo
[19] = Cmax in Sprague-Dawley rat at 10 mg/kg, po measured upto 24 hrs by LC/MS-MS analysis; format: ADME, organism-based; set-up: dose 10 mg/kg, route oral; conditions: in vivo
[20] = Volume of distribution at steady state in Beagle dog at 1 mg/kg, iv administered as infusion for 15 mins by LC/MS-MS analysis; format: ADME, organism-based, Canis lupus familiaris; conditions: in vivo, read-out: Vdss; method in brief: as §1
[21] = AUClast in Beagle dog at 1 mg/kg, iv administered as infusion for 15 mins by LC/MS-MS analysis; format: ADME, organism-based, Canis lupus familiaris; set-up: dose 1 mg/kg, time 0 - last, route intravenous; conditions: in vivo
[22] = Volume of distribution at steady state in Sprague-Dawley rat at 1 mg/kg, iv measured upto 24 hrs by LC/MS-MS analysis; format: ADME, organism-based; conditions: in vivo, read-out: Vdss
[23] = Bioavailability in Beagle dog at 1 mg/kg, iv administered as infusion for 15 mins followed by compound washout and subsequent compound dosing at 5 mg/kg, po measured up to 24 hrs by LC/MS-MS analysis; format: ADME, organism-based, Canis lupus familiaris; conditions: in vivo
[24] = Apparent permeability across apical to basolateral side in human Caco2 cells; format: ADME, cell-based; conditions: Caco-2
[25] = Oral bioavailability in Sprague-Dawley rat at 10 mg/kg measured upto 24 hrs by LC/MS-MS analysis; format: ADME, organism-based; conditions: in vivo; method in brief: as §1
[26] = Metabolic stability in dog liver microsomes assessed as metabolic rate at 1 uM preincubated for 5 mins followed by NADPH addition and measured up to 30 mins by LC/MS-MS analysis; format: ADME, Canis lupus familiaris, Microsome; conditions: 0.5 h
[27] = Half life in Sprague-Dawley rat at 1 mg/kg, iv measured upto 24 hrs by LC/MS-MS analysis; format: ADME, organism-based; conditions: in vivo
[28] = AUClast in Beagle dog at 1 mg/kg, iv administered as infusion for 15 mins followed by compound washout and subsequent compound dosing at 5 mg/kg, po measured up to 24 hrs by LC/MS-MS analysis; format: ADME, organism-based, Canis lupus familiaris; conditions: in vivo
[29] = Half life in Beagle dog at 1 mg/kg, iv administered as infusion for 15 mins by LC/MS-MS analysis; format: ADME, organism-based, Canis lupus familiaris; conditions: in vivo
[30] = Cmax in Beagle dog at 1 mg/kg, iv administered as infusion for 15 mins followed by compound washout and subsequent compound dosing at 5 mg/kg, po measured up to 24 hrs by LC/MS-MS analysis; format: ADME, organism-based, Canis lupus familiaris; conditions: in vivo
[31] = Apparent permeability across basolateral to apical side in human Caco2 cells; format: ADME, cell-based; conditions: Caco-2
[32] = Clearance in Sprague-Dawley rat at 1 mg/kg, iv measured upto 24 hrs by LC/MS-MS analysis; format: ADME, organism-based; conditions: in vivo

logD [1]: 4.5
SMILES: O=S(=O)(Nc1nccs1)c1ccc2c(c1)OCC[C@@H]2c1ccc(C(F)(F)F)cc1-c1ccc(F)cc1

logD [1]: 2.1
SMILES: CN1CCN(c2cc(C(F)(F)F)ccc2[C@H]2CCOc3cc(S(=O)(=O)Nc4nccs4)ccc32)CC1

logD [1]: 3.5
SMILES: O=S(=O)(Nc1nccs1)c1ccc2c(c1)OCC[C@@H]2c1ccc(C(F)(F)F)cc1-c1ccc(F)cn1

logD [1]: 2.8
SMILES: Cc1nc(-c2cc(C(F)(F)F)ccc2[C@H]2CCOc3cc(S(=O)(=O)Nc4ncccn4)ccc32)co1

logD [1]: 2.9
SMILES: O=S(=O)(Nc1ncccn1)c1ccc2c(c1)CC[C@@H]2c1ccc(C(F)(F)F)cc1N1CCOCC1

logD [1]: 2.9
SMILES: O=S(=O)(Nc1ncc(F)cn1)c1ccc2c(c1)OCC[C@@H]2c1ccc(C(F)(F)F)cc1-c1ccc(F)nc1

logD [1]: 1.8
SMILES: O=C1COCCN1c1cc(C(F)(F)F)ccc1[C@H]1CCOc2cc(S(=O)(=O)Nc3nccs3)ccc21

logD [1]: 1.8
SMILES: Cn1nccc1-c1cc(C(F)(F)F)ccc1[C@H]1CCOc2cc(S(=O)(=O)Nc3cnccn3)ccc21

logD [1]: 1.4
SMILES: O=S(=O)(Nc1nccs1)c1ccc2c(c1)OCC[C@@H]2c1ccc(C(F)(F)F)cc1N1CCNCC1

AUC(0-t) at 24 h [2]: 0.9 µM·h
Drug metabolism [3]: 0.02 nmol/min/mg
AUC(0-t) at 24 h [4]: 7.1 µM·h
Drug metabolism [5]: 0.02 nmol/min/mg
half-life [6]: 0.4 h
Cmax [7]: 2.2 µM
Cmax [8]: 3 µM
Vd [9]: 1 L/kg
Drug metabolism [10]: 0.02 nmol/min/mg
clearance [11]: 37 mL/min/kg
bioavailability [12]: 79%
logD [1]: 2.3
SMILES: O=S(=O)(Nc1nccs1)c1ccc2c(c1)OCC[C@@H]2c1ccc(C(F)(F)F)cc1-n1ccnn1

logD [1]: 2.3
SMILES: O=S(=O)(Nc1ccncn1)c1ccc2c(c1)OCC[C@@H]2c1ccc(C(F)(F)F)cc1-c1ccc(F)nc1

AUC(0-t) at 24 h [2]: 12 µM·h
Drug metabolism [13]: 0.01 nmol/min/mg
AUC(0-t) at 24 h [14]: 15 µM·h
Cmax [15]: 5.7 µM
AUC(0-t) at 24 h [16]: 111 µM·h
Drug metabolism [3]: 0 nmol/min/mg
Cmax [17]: 1.7 µM
clearance [18]: 0.3 mL/min/kg
AUC(0-t) at 24 h [4]: 171 µM·h
Drug metabolism [5]: 0 nmol/min/mg
Cmax [19]: 6.6 µM
Vd [20]: 0.5 L/kg
half-life [6]: 3.2 h
AUC(0-t) at 0.25 h [21]: 70 µM·h
Vd [22]: 1.2 L/kg
Cmax [7]: 2 µM
bioavailability [23]: 78%
Cmax [8]: 17 µM
Vd [9]: 0.8 L/kg
Drug metabolism [10]: 0 nmol/min/mg
clearance [11]: 2.6 mL/min/kg
Papp [24]: 41.8 ×10⁻⁶ cm/s
bioavailability [25]: 74%
Drug metabolism [26]: 0.03 nmol/min/mg
half-life [27]: 9.8 h
bioavailability [12]: > 100%
AUC(0-t) [28]: 218 µM·h
half-life [29]: 24 h
logD [1]: 2.8
Cmax [30]: 14 µM
Papp [31]: 33.4 ×10⁻⁶ cm/s
clearance [32]: 2 mL/min/kg
SMILES: O=S(=O)(Nc1ncccn1)c1ccc2c(c1)OCC[C@@H]2c1ccc(C(F)(F)F)cc1-c1ccc(F)nc1

logD [1]: 2.5
SMILES: O=S1(=O)CCN(c2cc(C(F)(F)F)ccc2[C@H]2CCOc3cc(S(=O)(=O)Nc4nccs4)ccc32)CC1

logD [1]: 3.8
SMILES: Cn1nccc1-c1cc(C(F)(F)F)ccc1[C@H]1CCOc2cc(S(=O)(=O)Nc3ccc(F)cn3)ccc21

logD [1]: 3.6
SMILES: Cn1nccc1-c1cc(C(F)(F)F)ccc1[C@H]1CCOc2cc(S(=O)(=O)Nc3cccc(F)n3)ccc21

logD [1]: 3.2
SMILES: O=S(=O)(Nc1ncccn1)c1ccc2c(c1)CC[C@@H]2c1ccc(C(F)(F)F)cc1-c1ccc(F)nc1

logD [1]: 2.5
SMILES: Cc1ccc(-c2cc(C(F)(F)F)ccc2[C@H]2CCOc3cc(S(=O)(=O)Nc4ncc(F)cn4)ccc32)cn1

logD [1]: 2.3
SMILES: O=S(=O)(Nc1nccs1)c1ccc2c(c1)OCC[C@H]2c1ccc(C(F)(F)F)cc1-n1ccnn1

logD [1]: 2.5
SMILES: Cn1nccc1-c1cc(C(F)(F)F)ccc1[C@H]1CCOc2cc(S(=O)(=O)Nc3ncc(F)cn3)ccc21

logD [1]: 3.7
SMILES: Cc1ccc(-c2cc(C(F)(F)F)ccc2[C@H]2CCOc3cc(S(=O)(=O)Nc4cccc(F)n4)ccc32)cn1

logD [1]: 2.8
SMILES: Cc1nc(-c2cc(C(F)(F)F)ccc2[C@H]2CCOc3cc(S(=O)(=O)Nc4ncc(F)cn4)ccc32)co1
